Experimental data taken from ChEMBL document CHEMBL1128437, “Derivatives of 17-phenyl-18,19,20-trinorprostaglandin F2 alpha isopropyl ester: potential antiglaucoma agents” (J Med Chem, 1995).

Key:
Felis catus [1] = species on record: Felis catus; experiment: The maximal difference in […] pupil diameter between treated and control eyes. The effect was tested in cats at a dose of 3.0 (ug/eye); format: functional
Procedure, shortened: (§1)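 Trained female cats, 2–3 kg, were dosed unilaterally with one 20 µL topical drop of drug in 0.9% NaCl/0.5% polysorbate 80, with vehicle in the contralateral eye. Horizontal pupil diameter was measured with a millimetre ruler under constant 10 lux illumination before dosing and at 1, 3, 6 and 23 h. Reported as maximal treated–control difference or as area between curves, per animal.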

Felis catus [2] = species on record: Felis catus; experiment: The maximal difference in Intraocular Pressure (IOP) between treated and control eyes. The effect was tested in cats at a dose of 1.0 (ug/eye); format: functional
Procedure, shortened: (§2)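 Domestic female cats, 2–3 kg, trained for IOP measurement. One eye received a topical drop (20 µL) of drug in 0.9% NaCl with 0.5% polysorbate 80; the other eye received vehicle. IOP was read by pneumatonometer under oxibuprocain local anaesthesia before dosing and at 1, 3, 6 and 23 h. The maximal treated-minus-control difference was taken. Area between curves is the treated-eye AUC minus control-eye AUC, per animal.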

Oryctolagus cuniculus [3] = species on record: Oryctolagus cuniculus; experiment: The maximal difference in conjunctival hyperemia between treated and control eyes. The effect was tested in rabbit at a dose of 0.5 (ug/eye)
Oryctolagus cuniculus [4] = species on record: Oryctolagus cuniculus; experiment: The mean area between curves for conjunctival hyperemia between treated and control eyes. The effect was tested in rabbit at a dose of 0.5 (ug/eye)
Felis catus [5] = species on record: Felis catus; experiment: The mean area between curves for pupil diameter between treated and control eyes. The effect was tested in cats at a dose of 1.0 (ug/eye); format: functional; procedure, shortened: as §1
Felis catus [6] = species on record: Felis catus; experiment: The mean area between curves for Intraocular Pressure (IOP) measured in treated and control eyes. The effect was tested in cats at a dose of 3.0 (ug/eye); format: functional; procedure, shortened: as §2
Felis catus [7] = species on record: Felis catus; experiment: The maximal difference in Intraocular Pressure (IOP) between treated and control eyes. The effect was tested in cats at a dose of 3.0 (ug/eye); format: functional; procedure, shortened: as §2
Felis catus [8] = species on record: Felis catus; experiment: The mean ocular irritation in the treated eyes. An arbitrary scale of from 0 to 3 was used, 0 indicates absence of irritation and 3 complete closure of the lids. The effect was tested in cats at a dose of 3.0 (ug/eye); format: functional
Procedure, shortened: (§3)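 Ocular irritation was scored in the treated eye of trained female cats, 2–3 kg. Drug was given as one topical 20 µL drop in 0.9% NaCl with 0.5% polysorbate 80. The contralateral eye got vehicle only.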

Felis catus [9] = species on record: Felis catus; experiment: The mean area between curves for Intraocular Pressure (IOP) measured in treated and control eyes. The effect was tested in cats at a dose of 1.0 (ug/eye); format: functional; procedure, shortened: as §2
Felis catus [10] = species on record: Felis catus; experiment: The mean area between curves for pupil diameter between treated and control eyes. The effect was tested in cats at a dose of 3.0 (ug/eye); format: functional; procedure, shortened: as §1
Felis catus [11] = species on record: Felis catus; experiment: The maximal difference in […] pupil diameter between treated and control eyes. The effect was tested in cats at a dose of 1.0 (ug/eye); format: functional; procedure, shortened: as §1
Felis catus [12] = species on record: Felis catus; experiment: The mean ocular irritation in the treated eyes. An arbitrary scale of from 0 to 3 was used, 0 indicates absence of irritation and 3 complete closure of the lids. The effect was tested in cats at a dose of 1.0 (ug/eye); format: functional; procedure, shortened: as §3

CC(=O)c1cccc(CC[C@@H](O)/C=C/[C@@H]2[C@@H](C/C=C\CCCC(=O)OC(C)C)[C@@H](O)C[C@H]2O)c1
Pmax (Felis catus [1]): < -0.7 mm
Imax (Felis catus [2]): -4 mmHg
Hmax (Oryctolagus cuniculus [3]): -0.3
H ABC (Oryctolagus cuniculus [4]): -0.7
P ABC (Felis catus [5]): 1.2
I ABC (Felis catus [6]): -23.8
Imax (Felis catus [7]): <-2.6 mmHg
Irritation (Felis catus [8]): 0.1 arbitrary units
I ABC (Felis catus [9]): -43.3
P ABC (Felis catus [10]): -1.4
Pmax (Felis catus [11]): 0.6 mm
Irritation (Felis catus [12]): 0.3 arbitrary units

CC(C)OC(=O)CCC/C=C\C[C@@H]1[C@@H](/C=C/[C@H](O)CCc2cccc(-c3ccco3)c2)[C@H](O)C[C@@H]1O
Pmax (Felis catus [1]): -0.3 mm
Hmax (Oryctolagus cuniculus [3]): 0.3
H ABC (Oryctolagus cuniculus [4]): 0.4
I ABC (Felis catus [6]): -8
Imax (Felis catus [7]): -1.2 mmHg
Irritation (Felis catus [8]): 0.4 arbitrary units
P ABC (Felis catus [10]): -5.7

CC(=O)c1ccc(CC[C@@H](O)/C=C/[C@@H]2[C@@H](C/C=C\CCCC(=O)OC(C)C)[C@@H](O)C[C@H]2O)cc1
Imax (Felis catus [2]): -1.8 mmHg
Hmax (Oryctolagus cuniculus [3]): -0.2
H ABC (Oryctolagus cuniculus [4]): -0.3
P ABC (Felis catus [5]): 0.2
I ABC (Felis catus [9]): -17.9
Pmax (Felis catus [11]): -0.2 mm
Irritation (Felis catus [12]): 0 arbitrary units

CC(C)OC(=O)CCC/C=C\C[C@@H]1[C@@H](/C=C/[C@H](O)CCc2ccc(-c3ccco3)cc2)[C@H](O)C[C@@H]1O
Pmax (Felis catus [1]): < -1.5 mm
Hmax (Oryctolagus cuniculus [3]): <0.5
H ABC (Oryctolagus cuniculus [4]): <1
I ABC (Felis catus [6]): -25.8
Imax (Felis catus [7]): 2.5 mmHg
Irritation (Felis catus [8]): 0.2 arbitrary units
P ABC (Felis catus [10]): <-10.6

CC(C)OC(=O)CCC/C=C\C[C@@H]1[C@@H](/C=C/[C@H](O)CCc2ccc(-c3ccsc3)cc2)[C@H](O)C[C@@H]1O
Imax (Felis catus [2]): -0.3 mmHg
Hmax (Oryctolagus cuniculus [3]): -0.2
H ABC (Oryctolagus cuniculus [4]): -0.1
P ABC (Felis catus [5]): -1.8
I ABC (Felis catus [9]): -3.1
Pmax (Felis catus [11]): < -0.7 mm
Irritation (Felis catus [12]): 0 arbitrary units

CC(C)OC(=O)CCC/C=C\C[C@@H]1[C@@H](/C=C/[C@@H](O)CCc2cccc(-c3ccco3)c2)[C@H](O)C[C@@H]1O
Pmax (Felis catus [1]): -0.3 mm
Hmax (Oryctolagus cuniculus [3]): <0.3
H ABC (Oryctolagus cuniculus [4]): 0.3
I ABC (Felis catus [6]): 9.8
Imax (Felis catus [7]): 0.8 mmHg
Irritation (Felis catus [8]): 0.1 arbitrary units
P ABC (Felis catus [10]): -2.5

CC(C)OC(=O)CCC/C=C\C[C@@H]1[C@@H](/C=C/[C@H](O)CCc2cccc(-c3ccsc3)c2)[C@H](O)C[C@@H]1O
Imax (Felis catus [2]): 1.7 mmHg
Hmax (Oryctolagus cuniculus [3]): -0.3
H ABC (Oryctolagus cuniculus [4]): -0.8
P ABC (Felis catus [5]): <-14
I ABC (Felis catus [9]): 16
Pmax (Felis catus [11]): < -1 mm
Irritation (Felis catus [12]): 0.1 arbitrary units

CC(C)OC(=O)CCC/C=C\C[C@@H]1[C@@H](/C=C/[C@@H](O)CCc2cccc(-c3ccsc3)c2)[C@H](O)C[C@@H]1O
Imax (Felis catus [2]): -1.1 mmHg
Hmax (Oryctolagus cuniculus [3]): <1.3
H ABC (Oryctolagus cuniculus [4]): <2.9
P ABC (Felis catus [5]): -1.7
I ABC (Felis catus [9]): -21
Pmax (Felis catus [11]): < -1 mm
Irritation (Felis catus [12]): 0.1 arbitrary units

CC(C)OC(=O)CCC/C=C\C[C@@H]1[C@@H](/C=C/[C@H](O)CCc2ccccc2)[C@H](O)C[C@@H]1O
Imax (Felis catus [2]): -0.5 mmHg
Hmax (Oryctolagus cuniculus [3]): <1.7
P ABC (Felis catus [5]): <-50.5
I ABC (Felis catus [9]): 0.3
Pmax (Felis catus [11]): < -5.7 mm
Irritation (Felis catus [12]): 0 arbitrary units

Cc1cccc(CC[C@@H](O)/C=C/[C@@H]2[C@@H](C/C=C\CCCC(=O)OC(C)C)[C@@H](O)C[C@H]2O)c1
Imax (Felis catus [2]): -0.3 mmHg
Hmax (Oryctolagus cuniculus [3]): 0.2
H ABC (Oryctolagus cuniculus [4]): -0.1
P ABC (Felis catus [5]): <-13.3
I ABC (Felis catus [9]): -1.8
Pmax (Felis catus [11]): < -1.5 mm
Irritation (Felis catus [12]): 0.1 arbitrary units

CC(C)OC(=O)CCC/C=C\C[C@@H]1[C@@H](/C=C/[C@H](O)CCc2ccc(-c3ccoc3)cc2)[C@H](O)C[C@@H]1O
Hmax (Oryctolagus cuniculus [3]): -0.3
H ABC (Oryctolagus cuniculus [4]): -0.7

CC(C)OC(=O)CCC/C=C\C[C@@H]1[C@@H](/C=C/[C@@H](O)CCc2cccc(-c3ccccc3)c2)[C@H](O)C[C@@H]1O
Imax (Felis catus [2]): <-4 mmHg
Hmax (Oryctolagus cuniculus [3]): <0.9
H ABC (Oryctolagus cuniculus [4]): <1.9
P ABC (Felis catus [5]): 2.3
I ABC (Felis catus [9]): <-30
Pmax (Felis catus [11]): -0.3 mm
Irritation (Felis catus [12]): 0.1 arbitrary units

CC(C)OC(=O)CCC/C=C\C[C@@H]1[C@@H](/C=C/[C@H](O)CCc2ccc(-c3cccs3)cc2)[C@H](O)C[C@@H]1O
Pmax (Felis catus [1]): 0 mm
Hmax (Oryctolagus cuniculus [3]): 0.3
H ABC (Oryctolagus cuniculus [4]): 0.3
I ABC (Felis catus [6]): 4.2
Imax (Felis catus [7]): -1.3 mmHg
Irritation (Felis catus [8]): 0.2 arbitrary units
P ABC (Felis catus [10]): 0

CC(C)OC(=O)CCC/C=C\C[C@@H]1[C@@H](/C=C/[C@H](O)CCc2cccc(-c3cccs3)c2)[C@H](O)C[C@@H]1O
Imax (Felis catus [2]): <2.2 mmHg
Hmax (Oryctolagus cuniculus [3]): 0.2
H ABC (Oryctolagus cuniculus [4]): 0.1
P ABC (Felis catus [5]): <-12.4
I ABC (Felis catus [9]): 12.8
Pmax (Felis catus [11]): < -1.3 mm
Irritation (Felis catus [12]): 0.3 arbitrary units

CC(C)OC(=O)CCC/C=C\C[C@@H]1[C@@H](/C=C/[C@H](O)CCc2cccc(-c3ccccc3)c2)[C@H](O)C[C@@H]1O
Imax (Felis catus [2]): <-1.5 mmHg
Hmax (Oryctolagus cuniculus [3]): <0.7
H ABC (Oryctolagus cuniculus [4]): <2.2
P ABC (Felis catus [5]): 6.5
I ABC (Felis catus [9]): -23.5
Pmax (Felis catus [11]): 0.5 mm
Irritation (Felis catus [12]): 0 arbitrary units

CC(C)OC(=O)CCC/C=C\C[C@@H]1[C@@H](/C=C/[C@@H](O)CCc2ccc(-c3ccoc3)cc2)[C@H](O)C[C@@H]1O
Hmax (Oryctolagus cuniculus [3]): 0.2
H ABC (Oryctolagus cuniculus [4]): 0.3

CC(C)OC(=O)CCC/C=C\C[C@@H]1[C@@H](/C=C/[C@H](O)CCc2cccc(-c3ccoc3)c2)[C@H](O)C[C@@H]1O
Pmax (Felis catus [1]): -1.3 mm
Hmax (Oryctolagus cuniculus [3]): <0.5
H ABC (Oryctolagus cuniculus [4]): <1.6
I ABC (Felis catus [6]): -16.3
Imax (Felis catus [7]): -3 mmHg
Irritation (Felis catus [8]): 0 arbitrary units
P ABC (Felis catus [10]): -13

Cc1ccc(CC[C@@H](O)/C=C/[C@@H]2[C@@H](C/C=C\CCCC(=O)OC(C)C)[C@@H](O)C[C@H]2O)cc1
Pmax (Felis catus [1]): -0.2 mm
Hmax (Oryctolagus cuniculus [3]): 0.2
H ABC (Oryctolagus cuniculus [4]): -0.2
I ABC (Felis catus [6]): -10.8
Imax (Felis catus [7]): -1.8 mmHg
Irritation (Felis catus [8]): 0 arbitrary units
P ABC (Felis catus [10]): -0.2

CC(C)OC(=O)CCC/C=C\C[C@@H]1[C@@H](/C=C/[C@@H](O)CCc2cccc(-c3ccoc3)c2)[C@H](O)C[C@@H]1O
Pmax (Felis catus [1]): -1.3 mm
Hmax (Oryctolagus cuniculus [3]): <0.5
H ABC (Oryctolagus cuniculus [4]): 1.3
I ABC (Felis catus [6]): -24.4
Imax (Felis catus [7]): -3 mmHg
Irritation (Felis catus [8]): 0.5 arbitrary units
P ABC (Felis catus [10]): <-9.3
